PMC5417336 (Journal of immunology (Baltimore, Md. : 1950), 2017)
≈ marks a conversion by molar mass, not a printed value. Entries after “also recorded” stand apart in the source; their conditions may differ. Read-outs that look alike come from different tables or passages of the source.

Experiments:
[1] = target: T1, C3b (Homo sapiens, UniProt P01024); experiment: Label-enhanced SPR; type: binding; details: read-out: KD for C3b, LE-SPR, B23-C5; 1:1 Langmuir kinetic model
Procedure, shortened: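 C5 was dialysed into PBS pH 7.4 (2 h, RT), labelled 1 h in the dark with 5-fold molar excess NHS-B23 dye, then dialysed into HBS overnight at 4°C. A two-fold concentration series ran over oriented biotin-C3b (5,160 RU) at 10 μl min−1 with 1 min association and 1 min dissociation. An unlabelled injection at the top concentration weighted dip width and position to give epigrams (eRU). KD from a 1:1 Langmuir kinetic fit.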

[2] = tested on: C3b deposition (classical pathway); experiment: CP ELISA, C3b deposition; type: biochemical, human; details: concentrations up to 625 μM, 1% (v/v) serum
Procedure, shortened: (§1)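 Wells coated overnight with 3 μg ml−1 human IgM in carbonate pH 9.6, then blocked with BSA/Tween-20 in PBS. Test compound (250 μM single concentration, or series up to 625 μM; 2.5% DMSO) is added to 1% (v/v) normal human serum in HEPES pH 7.3, gelatin, NaCl, 2 mM CaCl2, 0.5 mM MgCl2. Incubated 1 h at 37°C. Detection: anti-C3b WM1 or anti-C4b C4-1 (1/300). Normalised to mean vehicle as 100%.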

[3] = target: C5/C3b interaction (Homo sapiens, UniProt P01024); experiment: LE-SPR competition assay B23-C5/C3b; type: binding
Procedure, shortened: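 B23-C5 (250 nM) was co-injected over oriented biotin-C3b (4,460 RU) with competitor: unlabelled C5 (250 nM), TRX-4W9A (12 μM) or compstatin peptide (65 μM) in HBS-T. Runs with small molecules used buffer with 5% (v/v) DMSO. A parallel competitor-only injection served for epigram calculation. Residual binding was the mean eRU over 10 s before injection stop, relative to B23-C5 alone or DMSO vehicle. Each run was done 2–4 times.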

[4] = target: compstatin/C3b binding (Homo sapiens, UniProt P01024); experiment: LE-SPR competition assay B23-TRX-4W9A; details: 500 μM compound, 500 nM B23-TRX-4W9A vs 5% DMSO
Procedure, shortened: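 B23-labelled TRX-4W9A (500 nM) was co-injected with 500 μM test compound, 5% (v/v) DMSO vehicle, or 65 μM compstatin peptide (positive control) over oriented biotin-C3b (3,800 and 3,100 RU surfaces). Running buffer contained 5% DMSO, and competitor-only injections served for epigram calculation. Residual binding was the mean eRU over 10 s before injection stop, relative to DMSO control. Each compound was tested on at least two independent C3b surfaces.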

[5] = tested on: alternative pathway (AP) complement activation, MAC deposition; experiment: AP-specific complement ELISA, MAC deposition; type: biochemical, human; details: 250 μM, 20% (v/v) serum
Procedure, shortened: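 Wells coated overnight with 25 μg ml−1 Salmonella typhosa LPS in 100 mM carbonate pH 9.6, then blocked 1 h at 37°C with PBS/1% BSA/0.05% Tween-20. Test compound (250 μM final, 2.5% DMSO) is mixed with 20% (v/v) normal human serum in HEPES pH 7.5, gelatin, NaCl, 5 mM MgCl2, 5 mM EGTA. Incubated 1 h at 37°C. MAC detected with anti-C5b-9 aE11 (1/300). Signal expressed against mean vehicle as 100%.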

[6] = tested on: C5a production (C5 cleavage); experiment: C5a capture ELISA of CP ELISA reactions; type: biochemical, human; details: fixed 500 μM cmp-5, serum 0–4% (v/v); DMSO control 1.55% (v/v)
Procedure, shortened: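 Completed CP ELISA reactions (IgM-coated plates, CP buffer, 1 h at 37°C; fixed 500 μM test compound or DMSO vehicle, serum 0–4% (v/v)) were diluted 2-fold onto plates coated overnight at room temperature with 1 μg ml−1 anti-C5a neoepitope mAb. Incubation 1 h at RT with rocking. Detection used rabbit anti-human C5a (1/200, 1 h RT), then goat anti-rabbit-HRP (1/5000, 1 h) and TMB, read at 450 nm. Signals normalised to the mean vehicle control as 100%.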

[7] = Compound solubility in CP ELISA assay buffer; type: physicochemical; details: aqueous buffer
[8] = tested on: classical pathway (CP) complement activation, MAC deposition; experiment: CP-specific complement ELISA, MAC deposition; type: biochemical, human
Procedure, shortened: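 Plates carry 3 μg ml−1 human IgM, blocked with BSA/Tween-20. Test compound (250 μM, or 0–625 μM series; 2.5% DMSO) is mixed with 1% normal human serum in HEPES pH 7.3 buffer with 2 mM CaCl2, 0.5 mM MgCl2 and gelatin. Serum-titration arm: fixed 500 μM compound or DMSO vehicle, serum 0–4% (v/v). Incubated 1 h at 37°C. Read-out: anti-MAC aE11 (1/300). Normalised to vehicle mean as 100%.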

[9] = tested on: C4b deposition (classical pathway); experiment: CP ELISA, C4b deposition; type: biochemical, human; details: concentrations up to 625 μM, 1% (v/v) serum
Procedure, shortened: as §1

[10] = target: T1, C3b; type: binding; details: read-out: KD for C3b, conventional SPR, C5; 1:1 Langmuir kinetic model
Procedure, shortened: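 Biotinylated C3b was captured on a NeutrAvidin-coupled sensor chip (6,560 RU surface for C5). Native C5 in HBST ran as a two-fold concentration series: 2 min injection, 3 min dissociation, 30 μl min−1, no regeneration. KD came from a 1:1 Langmuir kinetic fit of reference-corrected sensorgrams.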

[11] = target: T2, site-specifically biotinylated C3b (human, UniProt P01024 23-667; P01024 749-1663, site-specifically biotinylated with EZ-link Maleimide-PEG2-biotin); experiment: AlphaScreen or HTRF
[12] = target: T2, site-specifically biotinylated C3b; experiment: SPR
[13] = target: T2, site-specifically biotinylated C3b; experiment: SPR; remark: listed apart in the source
[14] = target: T2, site-specifically biotinylated C3b; experiment: SPR; remark: listed apart in the source

Molecule: B23-C5: C5 labeled with NHS-B23 dye
- Kd [1]: 3200 nM

Molecule: Cc1ccnn1-c1cccc(NC(=O)CC2OC(=O)c3ccccc32)c1 (stereo not shown) [cmp-5, N-(3-(5-methyl-1H-pyrazol-1-yl)phenyl)-2-(3-oxo-1,3-dihydroisobenzofuran-1-yl)acetamide]
- effect on C3b deposition, CP ELISA [2]: no effect
- effect on B23-C5/C3b interaction, small molecules ([3]; 500 μM compound, 250 nM B23-C5 vs 5% DMSO vehicle): did not affect; also recorded: failed to perturb
- effect on B23-TRX-4W9A-specific LE-SPR signal (C3b binding) [4]: reduction of specific C3b-binding; also recorded: modest ability to compete
- inhibition of the AP (MAC deposition) [5]: significant inhibition
- MAC deposition relative to control response (AP ELISA) ([5]; n=5): 73 ± 4.6%
- EC50 of serum, C5a production [6]: 2.04 % (v/v)
- solubility [7]: ~600 µM (≈ 208 µg/mL)
- inhibition of MAC deposition in CP ELISA ([8]; 250 μM, 1% (v/v) serum): significant inhibition
- MAC deposition relative to control response (CP ELISA) ([8]; 250 μM, 1% (v/v) serum, n=13): 59 ± 2.4%
- EC50 of serum, MAC deposition ([8]; fixed 500 μM cmp-5, serum 0–4% (v/v), DMSO control 0.88% (v/v)): 1.43 % (v/v)
- effect on C4b deposition, CP ELISA [9]: no effect

Molecule: C5: complement component C5, purified protein (Complement Technologies)
- Kd [10]: 350 nM
- effect on B23-C5/C3b LE-SPR signal, protein/peptide competitors ([3]; 250 nM B23-C5, 250 nM unlabeled C5, 12 μM TRX-4W9A or 65 μM compstatin peptide): reduces the B23-C5 specific LE-SPR signal
- reduction of specific binding of B23-C5 to C3b ([3]; 250 nM B23-C5, competitor 250 nM unlabeled C5 or 12 μM TRX-4W9A, HBS-T): ~50%

B1: untagged Ba(1–3) (domain or fragment, human, UniProt P00751 35-220, looked up)
chain: GSCSLEGVEIKGGSFRLLQEGQALEYVCPSGFYPYPVQTRTCRSTGSWSTLKTQDQKTVRKAECRAIHCPRPHDFENGEYWPRSPYYNVSDEISFHCYDGYTLRGSANRTCQVNGRWSGQTAICDNGAGYCSNPGIPIGTRKVGSQYRLEDSVTYHCSRGLTLRGSQRRTCQEGGSWSGTEPSCQD
- Kd [11]: 4700 nM

Molecule: ENLYFQGGSGSGSGICVWQDWGAHRCT (designed binder) [thioredoxin-compstatin fusion protein (TRX-4W9A)]
- Kd [12]: 770 nM

Molecule: ENLYFQGGSGSGSGICVWQDWGAHRCT (designed binder, labeled with the dye reagent Episentec NHS-B23 (5-fold molar excess)) [B23 dye-labeled TRX-4W9A]
- Kd [13]: 560 nM
- Kd [14]: 790 nM
